This note sets out measurements from ChEMBL document CHEMBL3352206, “Discovery of substituted 4-aminoquinazolines as selective Toll-like receptor 4 ligands” (Bioorg Med Chem Lett, 2014).

Molecules are shown by their SMILES. Active and inactive are the calls of the source. No cut-off for these calls is given here.

Data set [1] deals with Toll-like receptor 4 (Homo sapiens) (UniProt O00206). In words: Activation of human TLR4 fransfectoma in HEK Blue cells at 0.5 uM relative to LPS. The format is cell-based. The settings on record: HEK293. In short, it runs like this:
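hTLR4 HEK Blue transfectoma cells incubated with compound at 0.5 μM for 20–22 h; SEAP read by QuantiBlue OD630. Values normalized to LPS (100 ng/mL) positive control set at 100.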

The subject of another data set is HepG2. In words: Cytotoxicity against human HepG2 cells at 10 uM by MTT assay. Type of data set: functional. In a few lines: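 HepG2 viability by MTT at 10 μM compound; OD570–650 normalized to vehicle-treated cells in the same experiment.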
For data set [2], the system named is PBMC. In words: Induction of IL-8 level in human PBMC at 0.5 uM by ELISA relative to LPS. Type of data set: functional. In a few lines:
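Primary human PBMC stimulated overnight with compound at 0.5 μM; IL-8 in supernatant by ELISA, normalized to LPS (100 ng/mL) set at 100.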
For orientation: ELISA stands for enzyme-linked immunosorbent assay.

Data set [3] relates to PBMC. In words: Induction of CD83 expression in CD11c+ HLA-DR+ population of human PBMC. The format is functional, cell-based. In short, it runs like this:
(§1)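 Human PBMC incubated overnight with compound at 5 μM; CD80 and CD83 measured by flow cytometry on gated CD11c+HLA-DR+ cells. Two independent experiments.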

In data set [4] the test system is BMDC. In words: Induction of CD40 expression in wild type CD11c+ population of mouse BMDC. Type of data set: functional. In a few lines: (§2)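 BMDC from wild-type or Tlr4−/− mice treated with compound or vehicle (0.5% DMSO); stained for CD11c plus CD40, CD80 or CD86. Marker expression assessed by flow cytometry on gated CD11c+ cells.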
For data set [5], the system named is BMDC. In words: Induction of CD80 expression in wild type CD11c+ population of mouse BMDC. The format is functional. In short, it runs like this: as §2
In data set [6] the test system is BMDC. In words: Induction of CD40 expression in TLR4-deficient CD11c+ population of mouse BMDC. The format is functional. In a few lines: as §2
Data set [7] has as its target Toll-like receptor 4 (Homo sapiens) (UniProt O00206). In words: Activation of human TLR4 complex expressed in MD2-deficient HEK293 Blue cells coexpressing CD14 assessed as SEAP secretion at 10 uM after 20 to 24 hrs by SEAPorter assay. Type of data set: cell-based.
For data set [8], the target named is T1, Toll-like receptor 4/MD-2 (Homo sapiens) (UniProt O00206+Q9Y6Y9). In words: Activation of human TLR4/MD2 complex expressed in HEK293 Blue cells coexpressing CD14 assessed as SEAP secretion at 10 uM after 20 to 24 hrs by SEAPorter assay in presence of Rhodobacter sphaeroides LPS. The format is cell-based. In a few lines:
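hTLR4/MD-2/CD14 transfectoma cells given 10 μM compound or 10 ng/mL LPS, with or without the TLR4 antagonist LPS-RS (Rhodobacter sphaeroides LPS; 12, 111, 1000 ng/mL). TLR4/NF-κB activation read as SEAP in supernatant. One-way ANOVA with Dunnett's test versus vehicle.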

A short description of data set [9]: Cytotoxicity against mouse BMDC at 10 uM after 18 hrs incubation by MTT assay. In short, it runs like this: (§3)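 Human PBMC or mouse BMDC incubated 18 h with compound at 10 μM; viability by MTT assay, reported as percent.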
For orientation: Tetrazolium dyes change colour on reduction, which living cells bring about.

Data set [10] has as its system PBMC. In words: Cytotoxicity against human PBMC at 10 uM after 18 hrs incubation by MTT assay. The format is cell-based. In a few lines:
as §3

The subject of data set [11] is BMDC. In words: Induction of CD86 expression in TLR4-deficient CD11c+ population of mouse BMDC. The format is functional. In short, it runs like this:
as §2

The target in data set [12] is T1, Toll-like receptor 4/MD-2 (Homo sapiens). In words: Activation of human TLR4/MD2 complex in human THP1 cells assessed as induction of NFkappaB activation incubated for 18 hrs. The settings on record: THP-1. The format is cell-based. In short, it runs like this: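 CellSensor THP-1 or RAW264.7 cells carrying an NF-κB-driven FRET β-lactamase reporter; graded compound concentrations for 18 h. NF-κB activation normalized to LPS (5 ng/mL) and expressed as percent activation.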

Data set [13] addresses Toll-like receptor 4/MD-2/CD14 (Mus musculus) (UniProt Q9QUK6+Q9JHF9+P10810). In words: Activation of mouse TLR4/MD2 complex in mouse RAW264.7 cells assessed as induction of NFkappaB activation incubated for 18 hrs.
Data set [14] relates to PBMC. In words: Induction of CD80 expression in CD11c+ HLA-DR+ population of human PBMC. The format is functional, cell-based. In short, it runs like this:
as §1

For data set [15], the system named is PBMC. In words: Induction of IL-8 level in human PBMC at < 1 uM by ELISA. Type of data set: functional, cell-based. In short, it runs like this:
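Mouse BMDC or human PBMC stimulated overnight with graded compound concentrations; IL-6 (mouse) or IL-8 (human) in supernatant by ELISA. Mean ± SEM of triplicates, two independent experiments.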

Data set [16] deals with PBMC. In words: Induction of IL-8 expression in human PBMC by ELISA in presence of polymyxin B. The format is functional, cell-based. In a few lines: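 Human PBMC incubated overnight with compound, alone or with polymyxin B (10 μg/mL); IL-8 in supernatant by ELISA. Mean ± SEM of triplicates, two independent experiments.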
Data set [17] addresses T1, Toll-like receptor 4/MD-2 (Homo sapiens). In words: Activation of human TLR4/MD2 complex expressed in HEK293 Blue cells assessed as SEAP secretion at 10 uM after 20 to 24 hrs by SEAPorter assay.
Data set [18] concerns BMDC. In words: Induction of CD86 expression in wild type CD11c+ population of mouse BMDC. The format is functional. In short, it runs like this: as §2
In data set [19] the target is T1, Toll-like receptor 4/MD-2 (Homo sapiens). In words: Activation of human TLR4/MD2 complex expressed in HEK293 Blue cells coexpressing CD14 assessed as SEAP secretion at 10 uM after 20 to 24 hrs by SEAPorter assay. The format is cell-based.
The subject of data set [20] is BMDC. In words: Induction of CD80 expression in TLR4-deficient CD11c+ population of mouse BMDC. Type of data set: functional. In a few lines: as §2
The test system of data set [21] is BMDC. In words: Induction of IL-6 production in TLR4-deficient mouse BMDC at 10 uM by ELISA. Type of data set: functional. In short, it runs like this:
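BMDC from wild-type and TLR4-deficient mice stimulated with compound at 10 μM; IL-6 in culture supernatant by ELISA.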

Another data set relates to L929. In words: Induction of type 1 IFN release in mouse L929-ISRE cells assessed as luciferase release at 10 uM. Type of data set: functional, cell-based. In short, it runs like this: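 Human PBMC incubated overnight with compound (10 μM), LPS (10 ng/mL) or vehicle; type I IFN in supernatant quantified as luciferase release from L929-ISRE reporter cells. Mean ± SEM of triplicates.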

Toll-like receptor 4 (Homo sapiens), sequence (O00206 whole entry): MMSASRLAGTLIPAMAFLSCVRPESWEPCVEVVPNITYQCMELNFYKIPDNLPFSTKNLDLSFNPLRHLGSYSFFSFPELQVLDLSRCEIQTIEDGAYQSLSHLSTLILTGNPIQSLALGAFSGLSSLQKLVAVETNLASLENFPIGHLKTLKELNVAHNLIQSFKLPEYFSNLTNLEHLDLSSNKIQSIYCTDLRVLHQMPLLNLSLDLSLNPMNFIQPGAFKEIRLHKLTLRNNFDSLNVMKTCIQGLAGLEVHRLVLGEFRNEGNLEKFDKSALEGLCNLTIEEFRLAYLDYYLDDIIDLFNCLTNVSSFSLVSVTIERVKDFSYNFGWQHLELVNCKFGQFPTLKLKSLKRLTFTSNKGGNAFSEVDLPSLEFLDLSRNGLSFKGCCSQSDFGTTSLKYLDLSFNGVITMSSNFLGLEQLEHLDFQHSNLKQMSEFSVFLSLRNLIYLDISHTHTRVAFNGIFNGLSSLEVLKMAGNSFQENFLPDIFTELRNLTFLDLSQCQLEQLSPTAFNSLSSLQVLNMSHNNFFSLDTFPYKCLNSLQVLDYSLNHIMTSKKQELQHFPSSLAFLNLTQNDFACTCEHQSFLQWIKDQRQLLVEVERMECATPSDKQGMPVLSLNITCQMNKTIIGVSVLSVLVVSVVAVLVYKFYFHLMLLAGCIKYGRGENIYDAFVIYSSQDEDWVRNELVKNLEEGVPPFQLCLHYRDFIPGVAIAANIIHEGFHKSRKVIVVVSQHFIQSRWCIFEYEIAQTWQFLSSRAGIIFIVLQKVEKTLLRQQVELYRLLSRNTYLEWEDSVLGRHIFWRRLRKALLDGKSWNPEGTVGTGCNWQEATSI

Consider `Nc1cc(Nc2nc(C(=O)O)nc3ccccc23)cc(Oc2ccccc2)c1`, for which the figures for the Activity (in data set [1]; in the data set with HepG2; with PBMC [2]) were 1.1%, 105% and 0.3%, respectively.

With `CCOC(=O)c1nc(Nc2cc(Oc3cccc(C)c3)cc([N+](=O)[O-])c2)c2ccccc2n1`, the Activity in [1] is 14.5%; in the data set on HepG2, 109.9%; in the data set on PBMC [2], 5.8%.

For the compound `CCOC(=O)c1nc(Nc2cc(Oc3ccc4ccccc4c3)cc([N+](=O)[O-])c2)c2ccccc2n1`, the figures for the Activity (in [1]; in the data set with HepG2; in the data set on PBMC [2]) were 0.8%, 111.4% and 0%, respectively.

Take `NC(=O)c1nc(Nc2cc(Oc3ccccc3)cc([N+](=O)[O-])c2)c2ccccc2n1`: the Activity in data set [1] was determined as 0%; in the data set on HepG2 it was 78.4%; in the data set on PBMC [2] it was 0.3%.

In the case of `CCOC(=O)c1nc(Nc2cc(Oc3c(C)cccc3C)cc([N+](=O)[O-])c2)c2ccccc2n1`, the Activity in [1] amounted to 0.6%; in the data set with HepG2, 106.3%; in the data set on PBMC [2] it was 0%.

As to `CCOC(=O)c1nc(Nc2cc(N)cc(Oc3ccccc3)c2)c2ccccc2n1`, the Activity in data set [1] is 0.6%; with HepG2, 106.1%; in the data set on PBMC [2] it was 0.3%.

In the case of `CCOC(=O)c1nc(Nc2cc(Oc3ccccc3C)cc([N+](=O)[O-])c2)c2ccccc2n1`, the Activity in data set [1] came out at 45.5%; in the data set on HepG2, 96.7%.

`O=C(O)c1nc(Nc2cc(Oc3ccccc3Br)cc([N+](=O)[O-])c2)c2ccccc2n1`: the Activity in data set [1] came to 1.6%; in the data set on HepG2, 96.3%; in the data set with PBMC [2], 0%.

Take `CCOC(=O)c1nc(Nc2cc(Oc3ccccc3I)cc([N+](=O)[O-])c2)c2ccccc2n1`: the Activity in data set [1] was 65.5%; in the data set on HepG2, 93.8%.

`CCOC(=O)c1nc(Nc2cc(Oc3ccc(C)cc3)cc([N+](=O)[O-])c2)c2ccccc2n1`: the figures for the Activity (in data set [1]; with HepG2; with PBMC [2]) were 0.5%, 108.8% and 0.4%, respectively.

As for `CCOC(=O)c1nc(Nc2cc(Oc3ccccc3C(F)(F)F)cc([N+](=O)[O-])c2)c2ccccc2n1`, the figures for the Activity (in [1]; in the data set with HepG2) were 58.7% and 67.1%, respectively.

Regarding `CCOC(=O)c1nc(Nc2cc(Oc3ccccc3Cl)cc([N+](=O)[O-])c2)c2ccccc2n1`, the values for the Activity (in data set [1]; with HepG2) were 73.9% and 107.4%, respectively.

With `CCNC(=O)c1nc(Nc2cc(Oc3ccccc3)cc([N+](=O)[O-])c2)c2ccccc2n1`, the Activity in data set [1] came out at 2.2%; in the data set with HepG2, 107.4%; with PBMC [2], 1.5%.

With `CC(C)CCOC(=O)c1nc(Nc2cc(Oc3ccccc3)cc([N+](=O)[O-])c2)c2ccccc2n1`, the results for the Activity (in data set [1]; with HepG2; in the data set on PBMC [2]) were 8.4%, 63.4% and 2.2%, respectively.

In the case of `CCOC(=O)c1nc(Nc2cc(Oc3ccccc3CC)cc([N+](=O)[O-])c2)c2ccccc2n1`, the results for the Activity (in data set [1]; with HepG2; in the data set with PBMC [2]) were 4.2%, 98.9% and 3.2%, respectively.

For the compound `O=C(O)c1nc(Nc2cc(Oc3ccccc3)cc([N+](=O)[O-])c2)c2ccccc2n1`, the Activity in data set [1] was 0.6%; with HepG2, 84.5%; in the data set on PBMC [2], 0.5%.

For the compound `CCOC(=O)c1nc(Nc2cc(Oc3ccccc3Br)cc([N+](=O)[O-])c2)c2ccccc2n1`, the Activity in data set [1] came out at 79%; in the data set on HepG2, 90.8%.

Consider `CC(C)OC(=O)c1nc(Nc2cc(Oc3ccccc3)cc([N+](=O)[O-])c2)c2ccccc2n1`, for which the Activity came out at 7.4% in data set [1], 65.6% in the data set with HepG2 and 2.1% with PBMC [2].

For the compound `COC(=O)c1nc(Nc2cc(Oc3ccccc3)cc([N+](=O)[O-])c2)c2ccccc2n1`, the Activity in data set [1] worked out at 0.4%; in the data set with HepG2, 116.4%; with PBMC [2] it was 0.2%.

Regarding `CCOC(=O)c1nc(Nc2cc(Oc3ccccc3)cc([N+](=O)[O-])c2)c2ccccc2n1`, the result (in the data set with PBMC [3]; with BMDC [4]; in the data set on BMDC [5]; in [12]; in data set [13]; with PBMC [14]) was Active. The outcome (with PBMC [15]; with PBMC [16]; in the data set on BMDC [18]; in data set [19]; in the data set on L929) was Active. The outcome (with BMDC [6]; in [7]; in [8]; in the data set with BMDC [11]; in data set [17]; with BMDC [20]) was inactive. Also, in the data set on BMDC [21], the result was inactive. The Activity in data set [1] is 49.1%; in data set [9] it was 117%; in the data set with PBMC [10] it was 112%; in the data set with HepG2, 93.5%.

Consider `CC(C)OC(=O)c1nc(Nc2cc(Oc3ccccc3Br)cc([N+](=O)[O-])c2)c2ccccc2n1`, for which the Activity in data set [1] came to 67.8%; in the data set on HepG2 it was 106.5%.
